Data from ChEMBL document CHEMBL4257590, “Semisynthesis of Platensimycin Derivatives with Antibiotic Activities in Mice via Suzuki-Miyaura Cross-Coupling Reactions” (J Med Chem, 2018).
Converted amounts (≈) assume the structure as drawn. The source made the active and inactive calls. The calls are words filed in the database; no cut-off is given here.

Assays:
[1] = system: Mus musculus; experiment: Toxicity in C57BL/6J mouse infected with methicillin-resistant Staphylococcus aureus assessed as mouse death at 50 mg/kg, […] measured within 48 hrs; type: organism-based; details: in vivo, ip
[2] = system: Staphylococcus aureus; experiment: Antibacterial activity against methicillin-resistant Staphylococcus aureus isolate 3 after 16 hrs by agar dilution method; type: functional; details: isolate 3, 16 h
Procedure, shortened: (§1)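 Agar dilution in LB agar with compound (from methanol solutions) at final 0.5–64 μg/ml per plate. Strains grown 16 h at 37 °C, 250 rpm in LB broth, adjusted to OD600 0.25±0.05, diluted 10^4-fold; 2 μl spotted per plate, incubated 16 h at 37 °C. MIC = lowest concentration with no visible colonies; at least two independent experiments. Linezolid and PTM as controls.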

[3] = system: Staphylococcus aureus; experiment: Antibacterial activity against Staphylococcus aureus ATCC 29213 after 16 hrs by agar dilution method; type: functional; details: ATCC 29213, 16 h; procedure, shortened: as §1
[4] = system: Staphylococcus aureus; experiment: Antibacterial activity against methicillin-resistant Staphylococcus aureus infected in C57BL/6J mouse assessed as reduction in bacterial load in kidney at 50 mg/kg, ip administered 1 and 5 hrs postinfection and measured at 12 hrs post bacterial infection; type: functional, organism-based
Procedure, shortened: (§2)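 Female C57BL/6J mice, 6–8 weeks, 18–21 g, infected ip with 2 × 10^7 CFU MRSA in 0.2 ml saline with 5% hog gastric mucin. Dosed ip 50 mg/kg at 1 and 5 h post-infection; test agents at 5 mg/mL in 12.5% DMSO/30% propanediol/30% PEG400/27.5% saline, vancomycin in saline, saline control. At 12 h blood and homogenized kidneys plated on LB agar overnight at 37 °C for CFU; n = 5, mean ± SEM, unpaired two-tailed t-test.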

[5] = system: Staphylococcus aureus; experiment: Antibacterial activity against methicillin-sensitive Staphylococcus aureus isolate 2 after 16 hrs by agar dilution method; type: functional; details: isolate 2, 16 h; procedure, shortened: as §1
[6] = system: Staphylococcus aureus; experiment: Antibacterial activity against methicillin-resistant Staphylococcus aureus after 18 hrs in presence of 10% human serum by resazurin dye-based assay; type: functional
Procedure, shortened: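 One clinical MRSA strain grown to exponential phase (OD600 = 0.5), diluted to 10^6 CFU/ml in Mueller-Hinton broth; 100 μl compound dilutions mixed with 100 μl bacteria with or without 10% human serum, 18 h at 37 °C. Resazurin (0.66 mM, 50 μl) then added and read visually.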

[7] = system: Mus musculus; experiment: Toxicity in C57BL/6J mouse infected with methicillin-resistant Staphylococcus aureus assessed as effect on mouse body weight at 10 mg/kg, ip administered 1 and 5 hrs postinfection and measured for 7 days; type: organism-based; details: in vivo, 168 h
Procedure, shortened: (§3)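 Lethal peritonitis: female C57BL/6J mice, 6–8 weeks, 18–21 g, infected ip with 2 × 10^7 CFU MRSA in 0.5 ml saline with 5% (w/v) mucin. Treated ip 0.2 mL/mouse at 1 and 5 h post-infection (n = 5/group): 50 mg/kg at 5 mg/mL in 12.5% DMSO vehicle, or 10 mg/kg at 1 mg/mL in 2.5% DMSO/30% propanediol/30% PEG400/37.5% saline; vancomycin in saline, saline control. Checked twice daily for survival and body weight over 7 days.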

[8] = system: Staphylococcus aureus; experiment: Antibacterial activity against methicillin-resistant Staphylococcus aureus isolate 6 after 16 hrs by agar dilution method; type: functional; details: isolate 6, 16 h; procedure, shortened: as §1
[9] = system: Staphylococcus aureus; experiment: Antibacterial activity against methicillin-resistant Staphylococcus aureus isolate 5 after 16 hrs by agar dilution method; type: functional; details: isolate 5, 16 h; procedure, shortened: as §1
[10] = system: Staphylococcus aureus; experiment: Antibacterial activity against methicillin-resistant Staphylococcus aureus infected in C57BL/6J mouse assessed as protection against lethal peritonitis by measuring mouse survival at 50 mg/kg, ip administered 1 and 5 hrs postinfection and measured up to 24 hrs post infection; type: functional, organism-based; procedure, shortened: as §3
[11] = system: Staphylococcus aureus; experiment: Antibacterial activity against methicillin-sensitive Staphylococcus aureus isolate 1 after 16 hrs by agar dilution method; type: functional; details: isolate 1, 16 h; procedure, shortened: as §1
[12] = system: Staphylococcus aureus; experiment: Antibacterial activity against methicillin-resistant Staphylococcus aureus isolate 4 after 16 hrs by agar dilution method; type: functional; details: isolate 4, 16 h; procedure, shortened: as §1
[13] = system: Staphylococcus aureus; experiment: Antibacterial activity against methicillin-resistant Staphylococcus aureus infected in C57BL/6J mouse assessed as reduction in bacterial load in blood at 50 mg/kg, ip administered 1 and 5 hrs postinfection and measured at 12 hrs post bacterial infection; type: functional, organism-based; procedure, shortened: as §2

SMILES: C[C@]12C[C@@]34C=C(c5cc6cccc7ccc8cccc5c8c76)C(=O)[C@@](C)(CCC(=O)Nc5c(O)ccc(C(=O)O)c5O)[C@@H]3[C@H](C[C@H]1C4)O2
- Activity [1]: Toxic
- MIC [2]: 4 µg/mL (≈ 6.23 µM)
- MIC [3]: 2 µg/mL (≈ 3.12 µM)
- Activity [4]: Active
- MIC [5]: 2 µg/mL (≈ 3.12 µM)
- MIC [6]: 4 µg/mL
- Activity [7]: Non-Toxic
- MIC [8]: 2 µg/mL (≈ 3.12 µM)
- MIC [9]: 4 µg/mL (≈ 6.23 µM)
- Activity [10]: inactive
- MIC [11]: 2 µg/mL (≈ 3.12 µM)
- MIC [12]: 2 µg/mL (≈ 3.12 µM)
- Activity [13]: Active
